Calls of active or inactive are those of the source. No cut-off for these calls is given here.
How the values were obtained:
NCI-H460 = experiment: Cytotoxicity against human NCI-H460 cells after 48 hrs; assay type: functional, cell-based; settings: NCI-H460, 48 h
[1] = Cytotoxicity against human Hep3B cells after 48 hrs; assay type: functional, cell-based, Hep 3B2
How it was run: (§1)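 MTT viability assay on log-phase cells at 37 °C, exposed to compound or DMSO vehicle for 48 h. MTT (1 mg/mL in PBS) was then added for 2 h, and absorbance was read at 570 nm with 630 nm correction. IC50 is the concentration giving 50% proliferation inhibition. Cells were cultured in 5% CO2: HL-60 in RPMI-1640 with 10% FBS; Hep3B in DMEM/F12 with 10% FBS; Detroit 551 in DMEM with 10% FBS.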

HL-60 = experiment: Cytotoxicity against human HL60 cells after 48 hrs; assay type: functional, cell-based; settings: HL-60, 48 h; how it was run: as §1
Detroit 551 = experiment: Cytotoxicity against human Detroit 551 cells after 48 hrs; assay type: cell-based; settings: Detroit 551, 48 h; how it was run: as §1
Tubulin (Homo sapiens) [2] = biological target: T1, Tubulin (Homo sapiens) (UniProt P68371+Q9H4B7+P0DPH7+P68366+Q13509+Q71U36+P04350+Q3ZCM7+P07437+P68363+Q9BQE3+Q6PEY2+Q13885+Q9BVA1+Q9BUF5); experiment: Inhibition of tubulin polymerization in human NCI-H522 cells assessed as alpha-tubulin accumulation in cytoskeletal fraction at 100 nM after 24 hrs by Western blot analysis; assay type: cell-based
How it was run: (§2)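 NCI-H522 cells were exposed for 24 h to compound (10, 30 or 100 nM) or DMSO vehicle. They were then lysed 5 min at 37 °C in hypotonic buffer (1 mM MgCl2, 2 mM EGTA, 0.5% NP-40, protease inhibitors, 20 mM Tris-HCl pH 6.8) and centrifuged at 15,000 × g for 10 min at 25 °C. α- and β-tubulin were assessed in the cytoskeletal fraction.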

Tubulin (Homo sapiens) [3] = biological target: T1, Tubulin (Homo sapiens); experiment: Inhibition of tubulin polymerization in human NCI-H522 cells assessed as beta-tubulin accumulation in cytoskeletal fraction at 100 nM after 24 hrs by Western blot analysis; assay type: cell-based; how it was run: as §2
Tubulin (Sus scrofa) = Tubulin (Sus scrofa) (UniProt P02554+P02550); settings: 1 uM
Tubulin (Sus scrofa), sequence (P02550 whole entry, looked up): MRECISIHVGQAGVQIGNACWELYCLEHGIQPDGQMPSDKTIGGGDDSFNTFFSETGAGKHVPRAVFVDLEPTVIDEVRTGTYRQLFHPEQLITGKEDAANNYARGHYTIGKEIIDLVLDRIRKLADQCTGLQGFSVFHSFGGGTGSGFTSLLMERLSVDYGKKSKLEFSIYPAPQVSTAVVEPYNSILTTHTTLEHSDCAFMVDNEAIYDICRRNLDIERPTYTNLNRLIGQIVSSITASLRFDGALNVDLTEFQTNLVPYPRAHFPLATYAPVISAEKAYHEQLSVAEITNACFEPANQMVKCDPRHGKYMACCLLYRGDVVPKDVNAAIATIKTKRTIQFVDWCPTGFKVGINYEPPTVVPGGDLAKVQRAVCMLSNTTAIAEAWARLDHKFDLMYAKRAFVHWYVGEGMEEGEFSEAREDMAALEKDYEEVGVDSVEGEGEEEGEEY
Tubulin (Sus scrofa), sequence (P02554 whole entry, looked up): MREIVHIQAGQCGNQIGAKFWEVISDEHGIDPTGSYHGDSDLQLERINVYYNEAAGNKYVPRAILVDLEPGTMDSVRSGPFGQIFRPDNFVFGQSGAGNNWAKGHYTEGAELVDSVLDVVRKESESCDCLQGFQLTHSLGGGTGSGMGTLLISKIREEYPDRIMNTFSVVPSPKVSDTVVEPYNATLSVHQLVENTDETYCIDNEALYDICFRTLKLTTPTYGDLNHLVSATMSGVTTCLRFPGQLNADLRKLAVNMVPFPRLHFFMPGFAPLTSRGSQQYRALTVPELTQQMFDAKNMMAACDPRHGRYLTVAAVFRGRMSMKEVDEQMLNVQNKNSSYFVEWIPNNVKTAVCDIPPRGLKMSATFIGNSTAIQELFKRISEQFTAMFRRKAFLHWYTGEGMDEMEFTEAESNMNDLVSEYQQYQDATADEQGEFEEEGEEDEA

| SMILES | IC50 (NCI-H460) [µM] | IC50 [1] [µM] | IC50 (HL-60) [µM] | IC50 (Detroit 551) [µM] | inhibition (Tubulin (Homo sapiens) [2]) | inhibition (Tubulin (Homo sapiens) [3]) | inhibition (Tubulin (Sus scrofa)) |
| --- | --- | --- | --- | --- | --- | --- | --- |
| CCOc1cc(O)cc(-c2cc(=O)c3cc4c(cc3[nH]2)OCO4)c1 | > 25 | 25 | 0.5 | – | – | – | – |
| CCOc1cc(O)cc(-c2cc(=O)c3cc(N4CCCC4)ccc3[nH]2)c1 | 0.59 | 0.07 | 0.02 | 13.2 | – | – | – |
| O=c1cc(-c2ccccc2O)[nH]c2cc3c(cc12)OCO3 | 19.1 | 8.04 | 7.62 | 48.9 | – | – | – |
| O=c1cc(-c2cc(O)cc(O)c2)[nH]c2ccc(N3CCCC3)cc12 | 13.9 | 1.58 | 0.34 | > 25 | – | – | – |
| Oc1cccc(-c2cc(O)c3cc4c(cc3n2)OCO4)c1 | 17 | 1.05 | 0.25 | 21.8 | – | – | – |
| O=c1cc(-c2cc(O)cc(O)c2)[nH]c2cc3c(cc12)OCO3 | > 25 | > 25 | 8.71 | – | – | – | – |
| COc1cc(O)cc(-c2cc(=O)c3cc4c(cc3[nH]2)OCO4)c1 | > 50 | > 50 | 0.5 | > 50 | – | – | – |
| COc1cccc(-c2cc(O)c3cc4c(cc3n2)OCO4)c1 | 0.2 | 0.08 | 0.08 | 4.77 | – | – | – |
| COc1cc(O)cc(-c2cc(=O)c3cc(N4CCOCC4)ccc3[nH]2)c1 | > 100 | 6.03 | 3.9 | > 100 | – | – | – |
| CC[C@]1(O)C[C@H]2CN(CCc3c([nH]c4ccccc34)[C@@](C(=O)OC)(c3cc4c(cc3OC)N(C=O)[C@H]3[C@@](O)(C(=O)OC)[C@H](OC(C)=O)[C@]5(CC)C=CCN6CC[C@]43[C@@H]65)C2)C1 | – | – | – | – | Active | Active | Active |
| CC[C@]1(O)C[C@@H]2CN(CCc3c([nH]c4ccccc34)[C@@](C(=O)OC)(c3cc4c(cc3OC)N(C)[C@H]3[C@@](O)(C(=O)OC)[C@H](OC(C)=O)[C@]5(CC)C=CCN6CC[C@]43[C@@H]65)C2)C1 | – | – | – | – | Active | Active | Active |
| COc1cc(O)cc(-c2cc(=O)c3cc(N(C)C)ccc3[nH]2)c1 | > 50 | 6.15 | 0.22 | > 50 | – | – | – |
| O=c1cc(-c2ccc(O)cc2)[nH]c2cc3c(cc12)OCO3 | > 100 | 22.3 | 3.26 | 41 | – | – | – |
